# Sampled rows, rich in hits. Any-hit rate of the full collection: about 4.9%.
# NPY Y1 blocker: NPY-Y1 receptor antagonists, primary screen, cell-based. 200,000 tested, 1% active. HEK293-CNG Y1 cells, membrane potential fluorescence; NPY at EC95, then isoproterenol. inhibition, % at 3.6 µM. Neuropeptide Y receptor type 1 (Homo sapiens), P25929;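 active = inhibition above the campaign mean inhibition of all tested compounds plus 3 SD, cut at about 20% in these data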;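 note: 0% = DMSO wells given NPY plus isoproterenol and 100% = isoproterenol alone without NPY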
# Target sequence (P25929 whole entry, looked up): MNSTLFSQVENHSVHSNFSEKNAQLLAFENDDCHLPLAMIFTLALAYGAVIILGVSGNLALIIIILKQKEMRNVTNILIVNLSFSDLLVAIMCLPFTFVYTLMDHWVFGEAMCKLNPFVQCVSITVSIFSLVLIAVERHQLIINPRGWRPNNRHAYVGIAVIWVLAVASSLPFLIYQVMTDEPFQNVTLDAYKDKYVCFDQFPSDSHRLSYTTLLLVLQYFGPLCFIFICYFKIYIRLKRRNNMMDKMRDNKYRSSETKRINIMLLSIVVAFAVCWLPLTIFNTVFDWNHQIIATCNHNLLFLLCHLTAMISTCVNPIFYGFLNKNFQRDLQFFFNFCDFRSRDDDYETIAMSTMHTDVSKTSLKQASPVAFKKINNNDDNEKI
#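 Test system – HEK293 Y1/CNG channel cell line · Also added – NPY agonist 25 nM, then isoproterenol 1 µM plus Ro 20-1724 25 µM · Compound dosing – one concentration, 3.6 µM, in 0.4% DMSO · Schedule – compound incubation 1 h at room temperature, readout 45 min post-stimulation · Technique – fluorescence, membrane potential probe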
# NPY2 pot ag: NPY-Y2 potentiators or agonists, primary screen, cell-based; 220,000 tested, 0.45% active; activation, % at 3.6 µM; Neuropeptide Y receptor type 2 (Homo sapiens), P49146; AID 1359, 2008; cells expressing NPY-Y2, potentiator/agonist read-out; in the data active = activation above about 27%;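 note: cells stimulated with NPY near EC25 plus isoproterenol at EC100; 0% = vehicle plus submaximal agonist and 100% = vehicle plus saturating agonist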
# RAM network inh: inhibitors of the yeast RAM network, primary screen, dse1pr::URA3 reporter, 5-FOA selection | AID 868, 2007 | 190,000 tested, 1.8% active | inhibition, % at 50 µM | S. cerevisiae dse1pr::URA3 reporter, 5-FOA growth OD615, 2 d; analog-sensitive cbk1-as2 kinase mutant strain;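 active = inhibition above a set limit, 3 SD over mean compound inhibition, cut at about 8.4% in these data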;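 note: 0% = DMSO-only wells with no growth and 100% = 10 µM 1-NA-PP1 full growth; inhibition rescues growth on 5-FOA so higher OD means more RAM inhibition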
# NPY-Y2 antag: NPY-Y2 receptor antagonists, primary screen, cell-based; NPY-Y2 expressing cells, antagonist mode; inhibition, % at 2.7 µM; 140,000 tested, 0.99% active; AID 793, 2007; in the data active = inhibition above about 17%;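 note: 0% = vehicle with agonist challenge and 100% = reference antagonist with challenge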
# NPY-Y1 PAM-ag: NPY-Y1 receptor potentiators or agonists, primary screen, cell-based. Neuropeptide Y receptor type 1 (Homo sapiens), P25929. NPY-Y1 expressing cells, potentiator/agonist activation. activation, % at 3.6 µM. 220,000 tested, 0.37% active. AID 1304, 2008; in the data active = activation above about 33%, passing the limit was not always enough;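 note: cells stimulated with NPY at EC10 then isoproterenol at EC100; 0% = low agonist plus stimulus and 100% = saturating agonist plus stimulus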
# WT yeast gro inh: growth inhibition of WT strain, primary screen, mitochondrial fusion inhibitor project, WT and mutant strains, chemical genetic; mitochondrial fusion phenotypic screen; inhibition, % at 10 µM; 190,000 tested, 2.1% active; AID 1362, 2008; in the data active = inhibition above about 58%; tested in S. cerevisiae
# NPY1 antag ctr: NPY-Y1 receptor antagonists, selectivity check, counter-screen for NPY-Y2 antagonist project, cell-based. shares compounds with NPY-Y2 antag. cell-based NPY-Y1 antagonism counterscreen. inhibition, % at 3.6 µM. 710 tested, 19% active. AID 1256, 2008; in the data active = inhibition above about 20%;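 note: cells challenged with NPY then isoproterenol with cAMP sensed through a CNG channel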
# NPY-Y2 ant conf: NPY-Y2 receptor antagonists, retest of hits, confirmation, HEK293-CNG cells, membrane potential fluorescence, triplicate | inhibition, % at 2.8 µM | shares compounds with NPY-Y2 antag | HEK293 NPY-Y2 CNG channel | 710 tested, 32% active;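 active = mean inhibition of triplicate wells above the hit cutoff set in the primary screen, cut at about 17% in these data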;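 note: 0% = DMSO with NPY challenge and 100% = BIIE0246 high control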
# * = called active by the depositor; x = no result shown; ! = a repeat was not active.
SMILES,NPY Y1 blocker,NPY2 pot ag,RAM network inh,NPY-Y2 antag,NPY-Y1 PAM-ag,WT yeast gro inh,NPY1 antag ctr,NPY-Y2 ant conf
COc1ccc(N=C2CC(C)(C)CC(=O)/C2=C(/O)c2ccccc2)cc1,-1,0,1,x,6,-3,x,x
O=C(Nc1cccn(Cc2c(Cl)cccc2Cl)c1=O)c1c(Cl)cccc1Cl,9,11,3,20*,4,15,12,9
CCC1CC(C)(C(=O)Nc2ccc(S(N)(=O)=O)cc2)OC1=O (configuration not stated),7,17,1,4,-1,-6,x,x
O=C(Cn1c(N2CCN(c3ccccc3)CC2)nc2ccccc21)c1ccccc1,-4,2,0,18*,4,13,-4,-5
Brc1ccc2c(c1)OCCOCCOc1cc(Br)ccc1OCCOCCOCCO2,19,-4,6,24*,-16,80*,19,15
Cc1ccccc1OCC(O)Cn1c(=N)n(CCN2CCOCC2)c2ccccc21 (configuration not stated),30*!,-2,1,28*,-16,-10,10,7
CCc1cccc(CC)c1NC(=O)Cn1c(-c2ccccc2Cl)nc2ccccc21,8,-4,1,24*,-2,-5,13,11
CCCCNC(=O)c1onc(CSc2ccc(F)c(F)c2)c1C(=O)O,14,-19,-1,23*,-9,-17,14,12
COc1ccc(CC(=O)NCc2nnc(SCc3ccc(C)cc3)n2C)cc1,-4,5,1,1,7,-4,x,x
COc1ccccc1OCCCCN1CCN(C(c2ccccc2)c2ccccc2)CC1,5,-28,2,20*,-34,47,14,25*
O=C(Nc1ccc([N+](=O)[O-])cn1)c1cc(-c2cccc(Br)c2)nc2ccccc12,6,-2,6,2,-8,17,x,x
CCN1CCN(C(=O)CN(CC)S(=O)(=O)c2ccc(Cl)cc2)CC1,2,-8,2,0,-3,1,x,x
O=C(O)c1cccc(COc2ccc3c(c2)CCC3)c1,x,-7,x,x,-5,x,x,x
CCCC(c1nnnn1Cc1ccc(F)cc1)N1CCN(C)CC1 (configuration not stated),9,-21,4,x,1,22,x,x
Brc1cccc(CNc2nc3ccccc3n2CCN2CCCCC2)c1,x,-11,x,x,0,x,x,x
COC(=O)N/N=C/c1c[nH]c2ccccc12,-2,4,1,0,13,-11,x,x
CC(C)C(c1nnnn1C(C)(C)C)N1CCOCC1 (configuration not stated),0,-3,-1,0,9,-1,x,x
COCCCNC(=S)N/N=C/c1cccc(OC)c1O,x,13,x,x,5,x,x,x
CC1(C)[C@H]2CC[C@]1(C)[C@@H](OC(=O)C[N+]1(C)CCOCC1)C2,x,17,x,x,17,x,x,x
CC1CCN(CCOc2cccc(Br)c2)CC1,5,-5,2,5,-32,-3,x,x
O=C(CCN1CCOCC1)c1ccc2c(c1)OCCO2,-3,5,-1,2,-6,-1,x,x
Nc1cc(=O)[nH]c(SCc2ccc(Cl)cc2)n1,0,-1,1,3,10,-1,x,x
O=C(c1cc(-c2cccs2)on1)N1CCc2ccccc2C1,14,-6,1,29*,-33,-16,17,17
CN(C)S(=O)(=O)c1ccc(N2CCCC2)c(C(=O)NC(c2ccccc2)c2ccccc2)c1,13,-15,2,23*,8,15,16,9
CCOC(=O)c1sc(NC(=O)c2ccc(OC)cc2)nc1C,1,-3,3,x,-7,2,x,x
SMILES,NPY Y1 blocker,NPY2 pot ag,RAM network inh,NPY-Y2 antag,NPY-Y1 PAM-ag,WT yeast gro inh,NPY1 antag ctr,NPY-Y2 ant conf
Cc1ccccc1OCCCSc1nc2ccccc2[nH]1,7,8,1,17*,-12,62*,4,2
O=c1cc(CO)oc(C(Nc2ccccn2)c2ccc(C(F)(F)F)cc2)c1O (configuration not stated),-2,5,0,0,6,40,x,x
COc1ccc(/C=N/NC(=O)c2nc(-c3ccccc3)cc(-c3ccccc3)n2)cc1,2,-57,1,20*,-53,0,22*,27*
CCNc1cc(Cl)nc(SC)n1,7,4,1,25*,7,-28,-1,1
FC(F)(F)c1nc(-c2cccs2)ncc1-c1nnnn1-c1ccc(Cl)cc1,14,6,2,25*,-32,77*,26*,17
Cc1ccc(-c2n[nH]c(=S)n2Cc2ccccc2)cc1,-5,11,1,3,7,0,x,x
CC(C)Oc1ccc(C(=O)Nc2ccc(Cl)c(S(=O)(=O)Nc3ccc(Cl)cc3)c2)cc1,4,-9,6,2,7,21,x,x
O=C(O)CCN(CCC(=O)O)S(=O)(=O)c1ccccc1,-2,29,0,2,3,-1,x,x
CCCCCC(=O)Nc1ccc(N2CCN(CC)CC2)c(Cl)c1,-2,9,0,1,6,1,x,x
Cc1cccc(CSc2ncccc2C(=O)O)c1,5,-22,3,9,-38,3,x,x
O=C(Nc1ccccc1)OCc1cc(-c2ccccc2Cl)on1,16,-19,3,22*,-10,13,19,18*
COc1ccc(C(F)(F)F)cc1N/C=C\c1nnnn1-c1ccccc1,12,-19,2,0,-19,39,x,x
O=C(NC(=O)c1c(Cl)cccc1Cl)Nc1ccc(Oc2cccnc2)nc1,x,15,x,x,10,x,x,x
Cc1c(C(=O)Nc2nc3ccccc3[nH]2)oc2ccc(Br)cc12,-1,-19,3,19*,-6,45,12,14
O=C(CCc1nc(-c2ccccc2)c(-c2ccccc2)o1)OCc1ccc(Cl)cc1,17,-17,1,13,-34,20,x,x
Clc1ccc(CSc2nnc(-c3ccc4c(c3)OCO4)o2)cc1,9,3,6,22*,-21,-8,27*,30*
COc1ccc2oc(C)c(C(=O)NN)c2c1,2,-2,0,2,-19,0,x,x
C/C(=C\C(=O)c1ccc(Br)cc1)NCc1ccccc1,5,-5,0,9,-11,58,x,x
